Screening data (PubChem BioAssay)
Sampled rows, rich in hits. Any-hit rate of the full collection: about 2.4%.
SUMO HTRF inh = inhibitors of in vitro SUMOylation cascade, primary screen, biochemical, HTRF, uHTS | hit rate 0.36% among 290,000 | inhibition, % at 35 µM | SUMO-conjugating enzyme UBC9 (Homo sapiens), P63279 | HTRF SUMOylation assay, SAE1/SAE2 + UBC9; in the data active = inhibition above about 50%, passing the limit was not always enough; inconclusive = no clear call, values can overlap the other calls
Target sequence (P63279 whole entry, looked up): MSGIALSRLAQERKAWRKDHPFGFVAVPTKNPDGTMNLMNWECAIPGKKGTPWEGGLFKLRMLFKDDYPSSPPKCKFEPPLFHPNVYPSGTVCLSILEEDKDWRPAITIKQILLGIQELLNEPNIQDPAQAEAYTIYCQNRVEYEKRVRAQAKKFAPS
APOBEC3G inh = APOBEC3G DNA deaminase inhibitors, primary screen, biochemical, fluorescence, single-stranded DNA substrate, uHTS; DNA dC->dU-editing enzyme APOBEC-3G (Homo sapiens), Q9HC16; recombinant A3G, ssDNA deamination FAM/TAMRA fluorescence; inhibition, % at 20 µM; hit rate 0.28% among 330,000;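 active = inhibition of at least 40% at 20 µM, with no more than 30% in the related APOBEC3A deaminase screen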
Target sequence (Q9HC16 whole entry, looked up): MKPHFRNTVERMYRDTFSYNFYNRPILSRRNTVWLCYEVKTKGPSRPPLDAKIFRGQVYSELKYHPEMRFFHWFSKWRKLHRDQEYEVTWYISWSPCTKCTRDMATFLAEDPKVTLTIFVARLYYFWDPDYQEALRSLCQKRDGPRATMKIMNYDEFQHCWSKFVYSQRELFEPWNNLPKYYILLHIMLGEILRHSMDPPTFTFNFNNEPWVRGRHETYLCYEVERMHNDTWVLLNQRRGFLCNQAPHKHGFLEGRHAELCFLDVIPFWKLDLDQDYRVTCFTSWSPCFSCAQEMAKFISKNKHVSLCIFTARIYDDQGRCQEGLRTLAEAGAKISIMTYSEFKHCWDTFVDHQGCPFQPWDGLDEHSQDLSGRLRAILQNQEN
HKDC1 inhibitor = HKDC1 hexokinase inhibitors, primary screen, biochemical, fluorescence, uHTS | Q2TB90 | recombinant HKDC1, G6PDH/diaphorase resazurin coupled fluorescence | inhibition, % at 20 µM | hit rate 0.16% among 340,000 | AID 493160, 2011;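 active = inhibition above about 35% when tested at 20 µM, limit read from the data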
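test system = in-house recombinant HK5 (HKDC1) enzyme | amount = HKDC1 at 5 µg/mL | control set = DMSO-enzyme wells negative, buffer-substituted wells positive | compound = one dose of 20 µM, 1% DMSO | schedule = reaction time 90 min, room temperature, protected from light | technique = resorufin fluorescence at 613 nm | reagent = glucose with 1 mM ATP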
PfGluPho inh = PfG6PD enzyme inhibitors, primary screen, biochemical, fluorescence intensity, uHTS; AID 504690, 2011; glucose-6-phosphate dehydrogenase-6-phosphogluconolactonase (Plasmodium falciparum 3D7); hit rate 0.78% among 350,000; PfGluPho enzyme, NADPH resazurin-diaphorase fluorescence; inhibition, % at 20 µM;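 active = inhibition reaching at least a set limit at 20 µM in the primary screen, cut at about 59% in these data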
PfM18AAP inh = PfM18AAP inhibitors, malaria aminopeptidase, primary screen, biochemical, QFRET, recombinant enzyme | M18 aspartyl aminopeptidase (Plasmodium falciparum 3D7) | H-Glu-NHMec fluorogenic cleavage | inhibition, % at 7.35 µM | hit rate 1.2% among 290,000 | AID 1822, 2009;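 active = inhibition above the campaign mean inhibition over all tested compounds plus 3 SD, cut at about 28% in these data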
A3A deaminase = APOBEC3A ssDNA deaminase inhibitors, primary screen, selectivity assay for APOBEC3G inhibitor project, biochemical, FAM/TAMRA oligo cleavage fluorescence; DNA dC->dU-editing enzyme APOBEC-3A (Homo sapiens), P31941; recombinant A3A, FAM/TAMRA ssDNA deamination fluorescence; inhibition, % at 20 µM; hit rate 0.41% among 330,000; AID 493011, 2011;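 active = at least 40% inhibition at 20 µM here, with at most 30% in a related deaminase screen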
Target sequence (P31941 whole entry, looked up): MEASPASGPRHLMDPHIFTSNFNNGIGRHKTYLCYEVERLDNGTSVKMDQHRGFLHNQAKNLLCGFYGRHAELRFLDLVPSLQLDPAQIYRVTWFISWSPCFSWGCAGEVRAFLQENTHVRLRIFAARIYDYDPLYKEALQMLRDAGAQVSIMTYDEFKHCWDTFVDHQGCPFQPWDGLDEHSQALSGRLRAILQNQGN
HKDC1 act conf = HKDC1 hexokinase activators, confirmation, biochemical, single concentration | shares compounds with HKDC1 inhibitor | recombinant HKDC1, G6PDH/diaphorase resazurin fluorescence; hits give low values | inhibition, % at 20 µM | AID 504708, 2011 | hit rate 14% among 740;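 active = inhibition at or below a set negative limit, negative inhibition meaning the enzyme was activated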
PfG6PD confirm = PfG6PD inhibitors, hit retest, confirmation, biochemical, fluorescence intensity, single concentration; hit rate 34% among 2,400; shares compounds with PfGluPho inh; inhibition, % at 20 µM; recombinant PfGluPho, NADPH-diaphorase-resazurin fluorescence;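 active = inhibition of at least 50% at 20 µM in any single replicate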
Diaph ctr 10uM = diaphorase inhibitors and chemical oxidizers, confirmation, counter-screen for P. falciparum G6PD inhibitor project, biochemical, fluorescence intensity, 10 µM NADPH; hit rate 39% among 820; shares compounds with PfGluPho inh; inhibition, % at 20 µM; AID 504862, 2011; diaphorase-coupled resazurin reduction, NADPH 10 uM;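 active = average inhibition reaching 50% or more with the compound at 20 µM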;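 also: resorufin red fluorescence formed as diaphorase reduces resazurin using NADPH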
Diaphorase 30uM = diaphorase inhibitors and chemical oxidizers, confirmation, counter-screen for P. falciparum G6PD inhibitor project, biochemical, fluorescence intensity, 30 µM NADPH; shares compounds with PfGluPho inh; inhibition, % at 20 µM; hit rate 29% among 820; Diaphorase/resazurin coupled assay, resorufin fluorescence;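 active = inhibition averaging 50% or more, tested at 20 µM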
Numbers stand for hits; n = inactive; u = inconclusive; x = not tested or not shown.

SMILES | SUMO HTRF inh | APOBEC3G inh | HKDC1 inhibitor | PfGluPho inh | PfM18AAP inh | A3A deaminase | HKDC1 act conf | PfG6PD confirm | others
CCCN(CCC)CCCNC(=O)c1cc2c(-c3ccc(OC)c(OC)c3)nn(C)c2s1 | n | n | n | n | n | n | x | x
Cc1ccc(S(=O)(=O)NCCC(=O)NNC(=O)COc2ccccc2Cl)cc1C | x | n | n | n | x | n | x | x
NC1=C(Br)C(=O)c2ncccc2C1=O | x | x | 37.9 | 107.8 | x | x | n | 85.7 | Diaph ctr 10uM=77.5;Diaphorase 30uM=73.6
COc1ccc(-c2nn(-c3ccccc3)cc2/C=N/NC(=O)c2ccc3c(c2)OCO3)cc1 | n | n | x | x | n | n | x | x
Cc1cc(C)c(S(=O)(=O)Nc2cc(SCC(=O)O)c(O)c3ccccc23)cc1C | n | x | 54.1 | 106.5 | n | x | n | 98.4 | Diaph ctr 10uM=52.0;Diaphorase 30uM=n
COc1ccc(NC(=O)COc2ccc(-c3nn(C)c(=O)c4ccccc34)cc2)cc1 | n | n | n | n | n | n | x | x
O=C(COC(=O)CSc1ccc(Br)cc1)NCc1ccco1 | x | n | n | n | x | n | x | x
O=C(O)CSc1cc(NS(=O)(=O)c2ccc(Cl)cc2)c2ccccc2c1O | 77.1 | x | 65.4 | 109.2 | n | x | n | 91.0 | Diaph ctr 10uM=55.8;Diaphorase 30uM=n
CC1CCC(NC(=O)COc2ccccc2C(N)=O)CC1 (stereo unspecified) | n | n | n | n | n | n | x | x
CCOc1ccc2nc3cc(NCc4ccc(OC)cc4)ccc3c(N)c2c1 | n | n | 36.1 | 67.2 | n | n | n | n
CC1(C)Cc2c(sc3ncn(N)c(=N)c23)CO1 | n | n | n | n | n | n | x | x
CN(C)C(=O)CSc1nnc(Cc2ccccc2)n1CC1CCCO1 (stereo unspecified) | n | n | n | n | n | n | x | x
CCOC(=O)c1c(/N=C/c2ccc(O)cc2O)sc2c1CCC2 | n | n | x | x | n | n | x | x
Cc1cc(C)c(S(=O)(=O)/N=C2/C=C(SCC(=O)O)C(=O)c3ccccc32)cc1C | n | n | 51.1 | 106.5 | n | n | n | 94.8 | Diaph ctr 10uM=n;Diaphorase 30uM=n
COc1cc(CNc2ccc3[nH]c(=O)[nH]c3c2)ccc1OCc1ccccc1 | n | n | n | 65.4 | n | n | x | 49.9 | Diaph ctr 10uM=n;Diaphorase 30uM=n
COc1ccc(CN2C=C3C(=O)C(C)(OC(=O)C4CCCC4)C(=O)C=C3C=C2c2ccsc2)cc1 (stereo unspecified) | n | n | 35.4 | 66.6 | x | n | n | n
O=C1/C(=C\c2ccc(Cl)c(Cl)c2)CN(C(=O)CCN2CCOCC2)C/C1=C/c1ccc(Cl)c(Cl)c1 | x | x | 60.7 | 60.2 | x | x | n | n
CN1C(C(=O)NCC2CC2)CC2Cn3c(nc4cc(Cl)c(Cl)cc43)C21 (stereo unspecified) | n | n | n | n | x | n | x | x
O=C1/C(=C/c2ccccc2O)SC(=S)N1Cc1cccnc1 | n | n | n | 62.0 | n | n | x | n
O=C(N/N=C/c1cccc([N+](=O)[O-])c1)c1ccccc1-n1cccc1 | n | n | n | 63 | n | n | x | n
CCOC(=O)C1C(=O)C=C(/C=C/c2ccc(N(C)C)cc2)CC1c1ccccc1 (stereo unspecified) | n | n | n | n | n | n | x | x
O=C(/C=C/c1ccccc1)NC(NC(=S)Nc1ccc(Cl)cc1Cl)C(Cl)(Cl)Cl (stereo unspecified) | n | n | n | 62 | n | n | x | n
COc1ccc(N=C2C(=S)N(c3ccc(OC)cc3)C(=NS(=O)(=O)c3ccccc3)N2c2ccccc2)cc1 | x | x | n | 83.7 | x | x | n | 68.4 | Diaph ctr 10uM=n;Diaphorase 30uM=n
CC(C)(Oc1ccc(Cl)cc1)C(=O)NC1CCN(Cc2ccccc2)CC1 | x | n | n | n | x | n | x | x
COc1ccc(NC(=S)Nc2ccc3nsnc3c2)cc1 | n | n | n | 89.0 | n | n | x | n
SMILES | SUMO HTRF inh | APOBEC3G inh | HKDC1 inhibitor | PfGluPho inh | PfM18AAP inh | A3A deaminase | HKDC1 act conf | PfG6PD confirm | others
Cc1cccc(C)c1NC(=O)CSc1nnc(-c2ccco2)c(-c2ccco2)n1 | n | n | n | 62.9 | n | n | x | n
O=C(C1CC1)N1CCc2cc(S(=O)(=O)NCCC3=CCCCC3)ccc21 | n | n | n | n | n | n | x | x
CCc1ccc(S(=O)(=O)/N=C2\C=C(Nc3cccc(C(=O)O)c3)C(=O)c3ccccc32)cc1 | u | n | 52.7 | 61.3 | n | n | n | n
Cc1ccc(S(=O)(=O)N(Cc2n[nH]c(=S)n2-c2ccccc2)c2ccccc2)cc1 | n | n | n | n | n | n | x | x
O=C(NCc1ccccc1F)c1cccs1 | n | n | n | n | n | n | x | x
O=C(Nc1ccc(N2CCCC2)cc1)c1cccc(-c2cc3ccccc3oc2=O)c1 | n | n | n | 67.6 | n | n | -24.8 | 57.8 | Diaph ctr 10uM=n;Diaphorase 30uM=n
CCc1ccc(S(=O)(=O)/N=C2\C=C(Nc3ccc(O)cc3)C(=O)c3ccccc32)cc1 | n | n | n | 94.0 | n | n | n | n
O=C(NC1CCCCC1)C(c1ccccc1)N1CCOCC1 (stereo unspecified) | n | n | n | n | n | n | x | x
[O-][N+]1=c2ccc(Nc3ccccc3)cc2=NC12CCCCC2 | 79.2 | x | n | 61.0 | n | x | x | n
CN(C)Cc1cc(O)c(CN(C)C)cc1O | n | n | 47.4 | 78.0 | n | n | n | 88.0 | Diaph ctr 10uM=n;Diaphorase 30uM=n
CC(=O)OCCCNc1cc(Sc2nc3ccccc3s2)c2nonc2c1[N+](=O)[O-] | 91.9 | n | n | 99.4 | n | n | x | 63.2 | Diaph ctr 10uM=n;Diaphorase 30uM=n
OCc1cc(-c2ccccn2)no1 | x | n | n | n | x | n | x | x
Cc1ccc2[nH]c(O)c(N=NC(=O)C(C)n3cnc4ccccc4c3=O)c2c1 (stereo unspecified) | n | n | n | 68 | n | n | x | 50 | Diaph ctr 10uM=68;Diaphorase 30uM=55
COc1ccc(CN(CC(=O)NCc2ccc3c(c2)OCO3)C(=O)c2csnn2)cc1 | n | n | n | n | n | n | x | x
CC1CCC(C(C)C)C(OCC(O)CN2CCCC(C)C2)C1 (stereo unspecified) | n | n | n | n | n | n | x | x
